“Also recorded” adds a separate entry of the source. No end group written: not given here.
Assays:
LSD2 [1] = target: T1, LSD2 (Homo sapiens, UniProt Q8NB78); assay: GST pull-down of His-LSD2; type: binding; details: GST pull-down of purified His-LSD2; SDS-PAGE, Coomassie blue staining
T1 sequence (Q8NB78 1-822): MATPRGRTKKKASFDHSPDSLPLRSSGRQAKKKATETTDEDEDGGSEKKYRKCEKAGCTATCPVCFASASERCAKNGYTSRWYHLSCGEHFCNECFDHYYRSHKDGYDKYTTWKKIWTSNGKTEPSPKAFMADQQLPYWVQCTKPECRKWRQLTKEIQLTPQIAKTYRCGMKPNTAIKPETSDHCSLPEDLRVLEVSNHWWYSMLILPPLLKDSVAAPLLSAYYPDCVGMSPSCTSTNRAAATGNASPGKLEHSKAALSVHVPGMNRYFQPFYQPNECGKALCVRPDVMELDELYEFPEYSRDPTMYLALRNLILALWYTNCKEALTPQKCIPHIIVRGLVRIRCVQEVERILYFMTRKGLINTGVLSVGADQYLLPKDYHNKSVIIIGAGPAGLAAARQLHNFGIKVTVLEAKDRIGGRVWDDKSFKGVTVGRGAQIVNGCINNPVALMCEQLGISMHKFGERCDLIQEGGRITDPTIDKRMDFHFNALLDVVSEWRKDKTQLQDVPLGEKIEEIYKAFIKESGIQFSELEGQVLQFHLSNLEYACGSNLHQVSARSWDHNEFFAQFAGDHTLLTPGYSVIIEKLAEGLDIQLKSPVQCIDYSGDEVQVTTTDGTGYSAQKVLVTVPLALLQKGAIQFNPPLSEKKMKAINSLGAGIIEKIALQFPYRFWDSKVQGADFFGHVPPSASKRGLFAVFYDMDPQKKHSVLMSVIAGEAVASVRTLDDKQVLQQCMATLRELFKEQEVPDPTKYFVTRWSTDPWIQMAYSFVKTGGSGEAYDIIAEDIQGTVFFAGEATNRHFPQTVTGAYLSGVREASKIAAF
Summary of the method: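 GST and GST-tagged wild-type or mutant NPAC proteins (linker-region and binding-site mutants) were used to pull down purified His-LSD2. His-LSD2 in input and bound fractions was resolved by SDS-PAGE and stained with Coomassie blue.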

LSD2 [2] = target: T1, LSD2; assay: H3K4me2 peptide; type: biochemical; details: 50 μM H3K4me2 peptide (1–21), 50 mM Tris-HCl pH 8.5, 50 mM KCl, 5 mM MgCl2, 5% glycerol, 37°C, 30 min; MALDI-TOF MS
Summary of the method: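 Purified LSD2, full-length or truncated (residues 51–822), incubated with NPAC-derived peptides or proteins and 50 μM H3K4me2 peptide (residues 1–21, >95% pure by HPLC and MS) in 50 mM Tris-HCl pH 8.5, 50 mM KCl, 5 mM MgCl2, 5% glycerol, 37°C, 30 min. Products desalted on C18 tips; MALDI-TOF MS at constant laser intensity across samples.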

[3] = target: T2, recombinant hexa-His-tagged LSD2 (human, UniProt Q8NB78 1-822); assay: pull-down
T2 sequence (looked up): T1 sequence (Q8NB78 1-822)

Molecule: NP.d7: residues 152–186, containing the AT-hook motif (SERGSKSPLKRAQEQSPRKRGRPPKDEKDLTIPES; also: GST fusion, end not given here)
- LSD2 binding / interaction (LSD2 [1]): but not NP.d7 (residues 152–186, containing the AT-hook motif, lane 4), was sufficient for LSD2 interaction

Molecule: DPHAHHFLLSQT [NP.M6]
- cofactor activity for LSD2 with H3K4me2 peptide (residues 1–21) as substrate (LSD2 [2]): but not the F217A mutant, can stimulate LSD2-mediated demethylation of H3K4me2 peptides; also recorded: These results were further confirmed in demethylation assays using H3K4me2 peptide substrate (residues 1–21)

B1: GST-tagged wild-type NPAC (natural protein, UniProt Q49A26 1-553, looked up)
chain: MAAVSLRLGDLVWGKLGRYPPWPGKIVNPPKDLKKPRGKKCFFVKFFGTEDHAWIKVEQLKPYHAHKEEMIKINKGKRFQQAVDAVEEFLRRAKGKDQTSSHNSSDDKNRRNSSEERSRPNSGDEKRKLSLSEGKVKKNMGEGKKRVSSGSSERGSKSPLKRAQEQSPRKRGRPPKDEKDLTIPESSTVKGMMAGPMAAFKWQPTASEPVKDADPHFHHFLLSQTEKPAVCYQAITKKLKICEEETGSTSIQAADSTAVNGSITPTDKKIGFLGLGLMGSGIVSNLLKMGHTVTVWNRTAEKCDLFIQEGARLGRTPAEVVSTCDITFACVSDPKAAKDLVLGPSGVLQGIRPGKCYVDMSTVDADTVTELAQVIVSRGGRFLEAPVSGNQQLSNDGMLVILAAGDRGLYEDCSSCFQAMGKTSFFLGEVGNAAKMMLIVNMVQGSFMATIAEGLTLAQVTGQSQQTLLDILNQGQLASIFLDQKCQNILQGNFKPDFYLKYIQKDLRLAIALGDAVNHPTPMAAAANEVYKRAKALDQSDNDMSAVYRAYIH
- binding result [3]: binds

B2: GST-NP.d3 (NPAC residues 152–252, linker region) (domain or fragment, UniProt Q49A26 152-252, looked up)
chain: SERGSKSPLKRAQEQSPRKRGRPPKDEKDLTIPESSTVKGMMAGPMAAFKWQPTASEPVKDADPHFHHFLLSQTEKPAVCYQAITKKLKICEEETGSTSIQ
- binding result [3]: binds

B3: NP.d9: deletion of amino acids 214–222 from NP.d3 (protein)
chain: SERGSKSPLKRAQEQSPRKRGRPPKDEKDLTIPESSTVKGMMAGPMAAFKWQPTASEPVKDASQTEKPAVCYQAITKKLKICEEETGSTSIQ
modifications: left off: GST, end not stated, kept
- LSD2 binding / interaction (LSD2 [1]): completely abolished LSD2 binding

B4: NP.d5: dehydrogenase domain, residues 262–553; GST-tagged (protein)
chain: SITPTDKKIGFLGLGLMGSGIVSNLLKMGHTVTVWNRTAEKCDLFIQEGARLGRTPAEVVSTCDITFACVSDPKAAKDLVLGPSGVLQGIRPGKCYVDMSTVDADTVTELAQVIVSRGGRFLEAPVSGNQQLSNDGMLVILAAGDRGLYEDCSSCFQAMGKTSFFLGEVGNAAKMMLIVNMVQGSFMATIAEGLTLAQVTGQSQQTLLDILNQGQLASIFLDQKCQNILQGNFKPDFYLKYIQKDLRLAIALGDAVNHPTPMAAAANEVYKRAKALDQSDNDMSAVYRAYIH
modifications: left off: GST, end not stated, kept
- LSD2 binding / interaction (LSD2 [1]): Neither the PWWP domain (NP.d1) nor the dehydrogenase domain (NP.d5) interacted with LSD2

B5: GST-NP.d4 (NPAC residues 152–553) (domain or fragment, UniProt Q49A26 152-553, looked up)
chain: SERGSKSPLKRAQEQSPRKRGRPPKDEKDLTIPESSTVKGMMAGPMAAFKWQPTASEPVKDADPHFHHFLLSQTEKPAVCYQAITKKLKICEEETGSTSIQAADSTAVNGSITPTDKKIGFLGLGLMGSGIVSNLLKMGHTVTVWNRTAEKCDLFIQEGARLGRTPAEVVSTCDITFACVSDPKAAKDLVLGPSGVLQGIRPGKCYVDMSTVDADTVTELAQVIVSRGGRFLEAPVSGNQQLSNDGMLVILAAGDRGLYEDCSSCFQAMGKTSFFLGEVGNAAKMMLIVNMVQGSFMATIAEGLTLAQVTGQSQQTLLDILNQGQLASIFLDQKCQNILQGNFKPDFYLKYIQKDLRLAIALGDAVNHPTPMAAAANEVYKRAKALDQSDNDMSAVYRAYIH
- binding result [3]: binds

B6: NP.d4: truncation protein containing the linker region, residues 152–553; GST-tagged (protein)
chain: B5 chain
modifications: left off: GST, end not stated, kept
- LSD2 binding / interaction (LSD2 [1]): capable of directly interacting with LSD2; also recorded: did not adversely affect LSD2 binding

B7: NP.d6: deletion of the linker region (residues 152–252); GST-tagged (protein)
chain: MAAVSLRLGDLVWGKLGRYPPWPGKIVNPPKDLKKPRGKKCFFVKFFGTEDHAWIKVEQLKPYHAHKEEMIKINKGKRFQQAVDAVEEFLRRAKGKDQTSSHNSSDDKNRRNSSEERSRPNSGDEKRKLSLSEGKVKKNMGEGKKRVSSGSAADSTAVNGSITPTDKKIGFLGLGLMGSGIVSNLLKMGHTVTVWNRTAEKCDLFIQEGARLGRTPAEVVSTCDITFACVSDPKAAKDLVLGPSGVLQGIRPGKCYVDMSTVDADTVTELAQVIVSRGGRFLEAPVSGNQQLSNDGMLVILAAGDRGLYEDCSSCFQAMGKTSFFLGEVGNAAKMMLIVNMVQGSFMATIAEGLTLAQVTGQSQQTLLDILNQGQLASIFLDQKCQNILQGNFKPDFYLKYIQKDLRLAIALGDAVNHPTPMAAAANEVYKRAKALDQSDNDMSAVYRAYIH
modifications: left off: GST, end not stated, kept
- LSD2 binding / interaction (LSD2 [1]): abolished NPAC-LSD2 interaction

B8: GST-NP.d2 (NPAC residues 1–252) (domain or fragment, UniProt Q49A26 1-252, looked up)
chain: MAAVSLRLGDLVWGKLGRYPPWPGKIVNPPKDLKKPRGKKCFFVKFFGTEDHAWIKVEQLKPYHAHKEEMIKINKGKRFQQAVDAVEEFLRRAKGKDQTSSHNSSDDKNRRNSSEERSRPNSGDEKRKLSLSEGKVKKNMGEGKKRVSSGSSERGSKSPLKRAQEQSPRKRGRPPKDEKDLTIPESSTVKGMMAGPMAAFKWQPTASEPVKDADPHFHHFLLSQTEKPAVCYQAITKKLKICEEETGSTSIQ
- binding result [3]: binds

B9: NP.d2: truncation protein containing the linker region, residues 1–252; GST-tagged (protein)
chain: B8 chain
modifications: left off: GST, end not stated, kept
- LSD2 binding / interaction (LSD2 [1]): capable of directly interacting with LSD2; also recorded: did not adversely affect LSD2 binding

B10: NP.d1: PWWP domain, residues 1–150; GST-tagged (protein)
chain: MAAVSLRLGDLVWGKLGRYPPWPGKIVNPPKDLKKPRGKKCFFVKFFGTEDHAWIKVEQLKPYHAHKEEMIKINKGKRFQQAVDAVEEFLRRAKGKDQTSSHNSSDDKNRRNSSEERSRPNSGDEKRKLSLSEGKVKKNMGEGKKRVSSG
modifications: left off: GST, end not stated, kept
- LSD2 binding / interaction (LSD2 [1]): Neither the PWWP domain (NP.d1) nor the dehydrogenase domain (NP.d5) interacted with LSD2

B11: GST-NP.d8 (NPAC residues 188–252) (domain or fragment, UniProt Q49A26 188-252, looked up)
chain: TVKGMMAGPMAAFKWQPTASEPVKDADPHFHHFLLSQTEKPAVCYQAITKKLKICEEETGSTSIQ
- binding result [3]: binds

B12: NP.d8: residues 188–252 (protein)
chain: B11 chain
modifications: left off: GST, end not stated, kept
- LSD2 binding / interaction (LSD2 [1]): sufficient for LSD2 interaction
